One test concerns NIH3T3. Description: Cytotoxic effect on 3T3 cells. In kind it is functional, cell-based. Particulars: Mus musculus. The procedure, abridged:
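3T3 parental fibroblasts, 2 × 10^4 cells in DMEM with 10% fetal calf serum; compounds dissolved or suspended in DMF or DMSO, final solvent ≤0.5% v/v. Value is the mean of two determinations.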

In a further test the test system is ANN-1. Description: Cytotoxic effect on v-abl transformed murine ANN-1 cells. In kind it is functional, cell-based. The settings on record: Mus musculus. A digest of the protocol:
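Abelson virus-transformed ANN-1 murine fibroblasts expressing the gag-abl tyrosine kinase, 2 × 10^4 cells in DMEM with 10% fetal calf serum; compounds in DMF or DMSO, final solvent ≤0.5% v/v. Value is the mean of two determinations.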

The next test deals with MCF7. Description: Cytotoxic effect on MCF-7 human breast carcinoma cells. The class given is functional, cell-based.
For a further test, the system named is WiDr. The test can be described thus: Cytotoxic effect on WiDr human colon cells. In kind it is functional, cell-based.
For test [1], the system named is HFF. The test can be described thus: (§1) Inhibition of EGF-induced mitogenesis in human foreskin fibroblasts. In kind it is functional, cell-based.
For test [2], the system named is HFF. Described as §1. The class given is functional, cell-based. This is another data set of the same source.
Test [3] deals with HFF. Description: Inhibition of PDGF-induced mitogenesis in human foreskin fibroblasts. The class given is functional, cell-based.
Test [4] addresses Epidermal growth factor receptor (Homo sapiens) (UniProt P00533). Particulars: A-431, 150 uM.

The text below walks through data of ChEMBL document CHEMBL1127530 (J Med Chem, 1994).

The structures appear in SMILES notation.

Sequence of Epidermal growth factor receptor (Homo sapiens) (P00533 whole entry): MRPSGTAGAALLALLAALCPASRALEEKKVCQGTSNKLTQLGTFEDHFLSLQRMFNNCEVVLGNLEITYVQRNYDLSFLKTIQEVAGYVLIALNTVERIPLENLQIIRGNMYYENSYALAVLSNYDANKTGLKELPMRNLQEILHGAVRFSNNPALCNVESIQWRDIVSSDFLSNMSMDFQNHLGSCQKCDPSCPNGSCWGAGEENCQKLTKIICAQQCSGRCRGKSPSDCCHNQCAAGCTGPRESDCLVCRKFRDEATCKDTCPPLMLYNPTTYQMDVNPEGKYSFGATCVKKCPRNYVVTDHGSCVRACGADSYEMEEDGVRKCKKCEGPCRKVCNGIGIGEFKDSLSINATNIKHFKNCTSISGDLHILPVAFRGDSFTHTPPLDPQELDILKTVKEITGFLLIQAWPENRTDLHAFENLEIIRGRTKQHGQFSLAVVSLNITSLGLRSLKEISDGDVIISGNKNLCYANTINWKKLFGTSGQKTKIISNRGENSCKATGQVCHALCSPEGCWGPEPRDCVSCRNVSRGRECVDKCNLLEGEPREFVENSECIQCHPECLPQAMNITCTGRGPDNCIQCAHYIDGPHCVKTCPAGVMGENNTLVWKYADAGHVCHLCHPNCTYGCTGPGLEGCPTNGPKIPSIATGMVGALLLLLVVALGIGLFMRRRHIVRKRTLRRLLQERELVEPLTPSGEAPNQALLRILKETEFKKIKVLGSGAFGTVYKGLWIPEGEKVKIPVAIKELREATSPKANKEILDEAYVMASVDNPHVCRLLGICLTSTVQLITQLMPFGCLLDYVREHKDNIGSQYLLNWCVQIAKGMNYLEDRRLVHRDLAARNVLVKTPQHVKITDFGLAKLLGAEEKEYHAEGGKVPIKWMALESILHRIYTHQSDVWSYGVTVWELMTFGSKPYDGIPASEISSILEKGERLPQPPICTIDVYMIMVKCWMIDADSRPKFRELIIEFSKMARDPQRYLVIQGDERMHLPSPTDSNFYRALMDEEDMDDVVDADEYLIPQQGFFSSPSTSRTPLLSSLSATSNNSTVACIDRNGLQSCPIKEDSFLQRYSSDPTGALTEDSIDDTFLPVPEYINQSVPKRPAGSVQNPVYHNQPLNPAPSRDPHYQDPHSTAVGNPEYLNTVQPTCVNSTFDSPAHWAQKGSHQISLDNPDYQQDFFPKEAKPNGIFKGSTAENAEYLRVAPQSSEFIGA

Turning to `O=c1c(-c2ccc(O)cc2)coc2cc(O)cc(O)c12` [GENISTEIN], the IC50 was 24 µM with NIH3T3, 8 µM with ANN-1, 15.1 µM with MCF7 and 27.7 µM in the test with WiDr.
For `Oc1ccc(-c2nc3cc(O)c(O)cc3s2)cc1`, in that order: 13.5 µM, 9 µM, 8.4 µM and 24.7 µM.
For the compound `CC/C(=C(/CC)c1ccc(O)cc1)c1ccc(O)cc1` [DIETHYLSTILBESTROL], the IC50 with NIH3T3 is 2.5 µM; in the test on ANN-1, 3 µM; with MCF7 it was 5 µM.
As for `Oc1ccc(-c2nc3c(O)cc(O)cc3s2)cc1`, the IC50 in the test with NIH3T3 amounted to 20 µM; in the test on ANN-1, 21.5 µM; in the test with HFF [1], 7 µM; in the test with HFF [2], 16 µM; in the test with HFF [3], 20 µM; with MCF7, 33.3 µM. Besides, the IC50 with WiDr came out at 31.2 µM.
Take `Oc1cc(O)c2nc(-c3ccc(O)c(O)c3)sc2c1`: the IC50 turned out to be 47 µM in the test with NIH3T3; 58.5 µM in the test with ANN-1; 7 µM in the test with HFF [1]; 9 µM in the test on HFF [2]; 68 µM with HFF [3]; 41.3 µM in the test with MCF7. In addition, in the test with WiDr, the midpoint of inhibition, the IC50, lay at 47.7 µM.
Turning to `Oc1cccc(-c2nc3ccc(O)cc3s2)c1`, the IC50 with NIH3T3 was 30.5 µM; in the test on ANN-1, 17 µM; with MCF7, 2.7 µM; with WiDr it was 18.3 µM.
For `Oc1ccc(-c2nc3cc(O)c(O)cc3s2)cc1O`, the IC50 is 56.5 µM in the test with NIH3T3, 32 µM with ANN-1, 5.1 µM in the test with MCF7 and 34.2 µM with WiDr. Further, in test [4], the inhibition is 38%.
`Oc1ccc(-c2nc3ccc(O)cc3s2)cc1`: the IC50 in the test with NIH3T3 amounted to 11 µM; in the test on ANN-1, 13.5 µM; in the test with HFF [1] it was 13 µM; with HFF [2], 6.5 µM; in the test on HFF [3] it was 14 µM; with MCF7, 25 µM. In the test on WiDr, this compound gave an IC50 of 67.2 µM. In addition, the inhibition in test [4] was determined as 42%.
`Oc1ccc2nc(-c3ccc(O)c(O)c3)sc2c1`: the IC50 in the test with NIH3T3 is 6 µM; in the test with ANN-1 it was 5.5 µM; in the test on MCF7 it was 17.6 µM; with WiDr, 23 µM.
For `Oc1ccc2nc(-c3ccccc3)sc2c1`, in that order: 79.5 µM, 71 µM, 27.3 µM and 45.2 µM.
On the same counts, the results for `Oc1ccc(-c2nc3ccccc3s2)cc1` are 71.5 µM, 77 µM, 27 µM and 68.7 µM.
For the compound `O=c1c(O)c(-c2ccc(O)c(O)c2)oc2cc(O)cc(O)c12` [QUERCETIN], the IC50 is 39.5 µM in the test with NIH3T3; 32.5 µM in the test with ANN-1; 100 µM in the test with HFF [3]; 24 µM in the test with MCF7; 40.2 µM in the test on WiDr.
As for `Oc1ccc(-c2nc3cc(O)ccc3s2)cc1`, the IC50 with NIH3T3 was 25 µM; in the test with ANN-1, 25.5 µM; in the test on MCF7, 41.4 µM; with WiDr, 62.2 µM.
